In ChEMBL document CHEMBL3596132, “Antiproliferative activity of O4-benzo[c]phenanthridine alkaloids against HCT-116 and HL-60 tumor cells” (Bioorg Med Chem Lett, 2015):

Experiments:
Assay type in all cases: functional, cell-based
HL-60 = assay: Antiproliferative activity against human HL60 cells assessed as inhibition of cell viability after 48 hrs by WST-1 assay; conditions: HL-60, 48 h
Method in brief: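 WST-1 assay. HL-60 cells were seeded at 1.0 × 10^4 per well in FBS-containing medium together with test agents and incubated 48 h. Absorbance read at 415 nm. Viability expressed as percent of untreated controls; IC50 reported.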

HCT-116 = assay: Antiproliferative activity against human HCT116 cells assessed as inhibition of cell viability after 48 hrs by MTT assay; conditions: HCT-116, 48 h
Method in brief: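 HCT-116 cells seeded at 2.0 × 10^3 per well and allowed to attach for 24 h at 37 °C, 5% CO2. Agents were added in FBS-containing medium for 48 h. MTT (5 mg/mL in PBS stock) was then added for 4 h, formazan dissolved in DMSO, and absorbance read at 570 nm. Viability expressed as percent of untreated controls; IC50 reported.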

HepG2 = assay: Cytotoxicity against human HepG2 cells

Structure (SMILES)	IC50 (HL-60) [µM]	IC50 (HCT-116) [µM]	IC50 (HepG2) [µM]
COc1ccc2c(c[n+](C)c3c4cc5c(cc4ccc23)OCO5)c1O	0.79	1.31	–
COc1cc2c(cc1O)-c1ccc3cc4c(cc3c1N(C)C2)OCO4	> 10	7.28	–
COc1ccc2c(c1OC)-c1ccc3cc4c(cc3c1N(C)C2)OCO4	> 10	> 10	–
COc1c(O)ccc2c1-c1ccc3cc4c(cc3c1N(C)C2)OCO4	> 10	> 10	–
COc1cc2c(cnc3c4cc5c(cc4ccc23)OCO5)cc1O	> 10	> 10	–
COc1ccc2cnc3c4cc5c(cc4ccc3c2c1OC)OCO5	> 10	> 10	–
COc1cc2c(cc1OC)-c1ccc3cc4c(cc3c1N(C)C2)OCO4	4.51	6.61	–
COc1ccc2c(c1O)CN(C)c1c-2ccc2cc3c(cc12)OCO3	4.96	3.22	–
COc1ccc2c(c[n+](C)c3c4cc5c(cc4ccc23)OCO5)c1OC [CHELERYTHRINE CHLORIDE]	2.99	2.13	–

More lines, main results first:

IC50 (HL-60) [µM]	IC50 (HCT-116) [µM]	Structure (SMILES)	IC50 (HepG2) [µM]
> 10	> 10	COc1ccc2c(cnc3c4cc5c(cc4ccc23)OCO5)c1OC	–
> 10	> 10	COc1cc2c(cc1O)c[n+](C)c1c3cc4c(cc3ccc21)OCO4	–
3.28	3.35	COc1cc2c[n+](C)c3c4cc5c(cc4ccc3c2cc1O)OCO5	–
7.82	3.23	COc1ccc2c[n+](C)c3c4cc5c(cc4ccc3c2c1OC)OCO5	–
> 10	> 10	COc1c(O)ccc2c[n+](C)c3c4cc5c(cc4ccc3c12)OCO5	–
> 10	> 10	COc1ccc2c(cnc3c4cc5c(cc4ccc23)OCO5)c1O	–
> 10	> 10	COc1cc2cnc3c4cc5c(cc4ccc3c2cc1O)OCO5	–
> 10	> 10	COc1c(O)ccc2cnc3c4cc5c(cc4ccc3c12)OCO5	–
> 10	> 10	COc1cc2cnc3c4cc5c(cc4ccc3c2cc1OC)OCO5	–
> 10	> 10	COc1ccc2c(c1OC)CN(C)c1c-2ccc2cc3c(cc12)OCO3 [DIHYDROCHELERYTHRINE]	–
3.41	4.42	COc1cc2c[n+](C)c3c4cc5c(cc4ccc3c2cc1OC)OCO5 [NITIDINE CHLORIDE]	3.52
